The structures appear in SMILES notation.

The nature of assay [1]: Displacement of [3H]DTG from sigma 2 receptor in guinea pig brain membrane. Format: cell membranes, Cavia porcellus. An outline of the steps: (§1)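 Male guinea pig brain membranes (0.25 mg protein) were incubated with 3.0 nM [3H]DTG plus 200 nM (+)-pentazocine as sigma1 mask. Buffer was 50 mM Tris-HCl, pH 8.0, and incubation was 120 min at 25 °C. DTG (100 µM) defined nonspecific binding. Ten log-spaced test concentrations were used. Filters were PEI-soaked GF/B, read by scintillation counting. Ki given as mean ± SEM, n = 3–5.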
In general terms: In a radioligand displacement assay an active substance lowers the binding of a labelled ligand.

The next assay is filed under the species Cavia porcellus. The assay can be described thus: Selectivity for sigma 2 receptor over sigma 1 receptor in guinea pig brain membrane. It counts as cell membranes. An outline of the steps: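 Selectivity is the ratio of sigma1 Ki to sigma2 Ki. Sigma1 Ki came from [3H](+)-pentazocine competition and sigma2 Ki from [3H]DTG competition with (+)-pentazocine mask, both in male guinea pig brain membranes.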

Assay [2] has as its target T1, Sigma non-opioid intracellular receptor 1 (Cavia porcellus, UniProt Q60492). Nature of the assay: Displacement of [3H](+)-pentazocine from sigma 1 receptor in guinea pig brain membrane. Format: cell membranes. An outline of the steps:
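Male guinea pig brain membranes (0.25 mg protein) were incubated with 1.0 nM [3H](+)-pentazocine in 50 mM Tris-HCl (pH 7.4, 25 °C) for 150 min at 37°C. Haloperidol (1.0 µM) defined nonspecific binding. Ten log-spaced test concentrations were used, in water with 0.1% HOAc/1.0% EtOH. Bound radioactivity was collected on PEI-soaked GF/B filters and counted by scintillation.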

Assay [3] is described as follows: Displacement of [3H]DTG from sigma 2 receptor in guinea pig brain membrane at pH 8.0 at 25 degC. Format: cell membranes, Cavia porcellus. A digest of the protocol:
as §1

Assay [4] concerns the target T1, Sigma non-opioid intracellular receptor 1. The assay can be described thus: Displacement of [3H](+)-pentazocine from sigma 1 receptor in guinea pig brain membrane at pH 8.0 at 25 degC. It counts as cell membranes. A digest of the protocol: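 This alternative sigma1 regimen used guinea pig brain membranes with 3.0 nM [3H](+)-pentazocine in pH 8.0 buffer. Incubation was 120 min at 25 °C. Nonspecific binding was defined with 10 µM (+)-pentazocine. Bound ligand was separated by filtration and counted by scintillation.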

T1 sequence (Q60492 whole entry): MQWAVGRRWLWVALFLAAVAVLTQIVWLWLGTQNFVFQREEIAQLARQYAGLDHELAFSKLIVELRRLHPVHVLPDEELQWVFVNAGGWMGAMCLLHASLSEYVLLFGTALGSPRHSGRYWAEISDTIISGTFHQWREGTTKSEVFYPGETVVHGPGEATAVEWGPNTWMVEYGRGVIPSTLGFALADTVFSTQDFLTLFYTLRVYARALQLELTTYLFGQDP

As a reminder, the Ki is a dissociation constant, usually derived from enzyme kinetics or from competition with a known ligand. For `COc1cc(Br)cc(C(=O)NCCCCN2CCc3cc4c(cc3C2)OCCO4)c1OC`, the Ki in assay [1] worked out at 21.7 nM; in assay [2], 338 nM. In the assay filed under Cavia porcellus, the Ratio Ki came out at 16.
For `COc1cc(Br)cc(C(=O)NCCCCN2CCc3cc4c(cc3C2)OCCCO4)c1OC`, in that order: 32.6 nM, 1430 nM and 44.
The like results for `COc1ccc(CCNCCCCNC(=O)c2cc(Br)cc(OC)c2OC)cc1OC` were, in that order, 4620 nM, 880 nM and 0.2.
On to `COc1cc(Br)cc(C(=O)NCCCCN2CCc3cc4c(cc3C2)OCO4)c1OC`, for which the results for the Ki in assay [1] and in assay [2] were 20.7 nM and 82.2 nM, respectively. In addition, in the assay listed under Cavia porcellus, the Ratio Ki is 4.
The IC50 is the concentration needed to halve the response being measured. Read a high IC50 as lower potency. As to `COc1cc2c(cc1OC)CN(CCCCNC(=O)c1cc(Br)cc(OC)c1OC)CC2`, the figures for the IC50 in assay [3] and in assay [4] were 3 nM and 1890 nM, respectively. In assay [1], this molecule came in with a Ki of 2.7 nM.
